Source: ChEMBL document CHEMBL5036345, “Identification of a dual acting SARS-CoV-2 proteases inhibitor through in silico design and step-by-step biological characterization” (Eur J Med Chem, 2021)
pEC50, pIC50, pKd: −log10 of the molar value. Where a SMILES comes first, the peptide text is derived from it. [ ]: non-standard residue; d: D form. The star is where a group is joined. AllylGly = C=CC[C@H](N)C(=O)O; Boc = CC(C)(C)OC(=O)*; NHBn = c1ccc(CN*)cc1; NHtBu = CC(C)(C)N*; ClAc = O=C(CCl)*

Assays:
SARS-CoV-2 [1] = assay: Antiviral activity against Severe acute respiratory syndrome coronavirus 2 UC-1074 infected in African green monkey Vero cells assessed as reduction in plaque formation measured after 5 days by microscopic analysis; type: functional, organism-based; conditions: Severe acute respiratory syndrome coronavirus 2, UC-1074, Vero, 120 h
[2] = Cytotoxicity against African green monkey Vero cells assessed as effect on cell morphology by microscopic analysis; type: cell-based; conditions: chlorocebus sabaeus
Summary of the method: (§1)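 Vero cells were treated with a compound dilution series in DMEM 2% FCS for 5 days at 37 °C, in parallel with the antiviral assay. MCC is the lowest concentration giving a microscopically detectable change in morphology. CC50 is the concentration halving cell number in mock-infected cultures, counted by Coulter counter.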

[3] = Inhibition of SARS CoV-2 papain-like protease using Z-Arg-Leu-Arg-Gly-Gly-AMC as substrate preincubated for 30 mins followed by substrate addition and measured after 50 mins by multimode plate reader method; parameters: species or system Severe acute respiratory syndrome coronavirus 2
SARS-CoV-2 [4] = assay: Antiviral activity against Severe acute respiratory syndrome coronavirus 2 UC-1075 infected in African green monkey Vero cells assessed as reduction in plaque formation measured after 5 days by microscopic analysis; type: functional, organism-based; conditions: Severe acute respiratory syndrome coronavirus 2, UC-1075, Vero, 120 h
Vero = assay: Cytotoxicity against African green monkey Vero cells assessed as reduction in cell viability by coulter counter method; type: cell-based; conditions: chlorocebus sabaeus; summary of the method: as §1
[5] = Inhibition of SARS CoV-2 main protease using DABCYL-KTSAVLQ1SGFRKM-E(EDANS)-NH2 as substrate preincubated for 30 mins followed by substrate addition and measured after 4 hrs by multimode microplate reader assay; parameters: species or system Severe acute respiratory syndrome coronavirus 2
Spike glycoprotein = Spike glycoprotein (Severe acute respiratory syndrome coronavirus 2, UniProt P0DTC2); assay: Binding affinity to CM5 sensor chip immobilized SARS-CoV-2 spike glycoprotein assessed as dissociation constant by SPR analysis
Summary of the method: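 Spike protein (1.25 μM in 10 mM sodium acetate, pH 4.59) was amine-coupled to about 11500 RU, with the first channel as reference. Running buffer was 10× diluted HBS-P plus 5% DMSO. Compounds at 0.75–100 μM were injected at 25 °C and 20 μL/min, with 90 s association and 600 s dissociation. Runs were in triplicate; KD came from a global 1:1 fit.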

Row | Compound | pEC50 (SARS-CoV-2 [1]) | MCC [2] | pIC50 [3] | pEC50 (SARS-CoV-2 [4]) | CC50 (Vero) | pIC50 [5] | pKd (Spike glycoprotein)
1 | C#CC[C@H](NCc1ccccc1)C(=O)N[C@@H](Cc1c[nH]c2ccccc12)C(=O)NCc1ccc(-c2ccccc2)cc1 | 5.05 | ≥ 100 µM | < 4.60 | 4.96 | 51.5 µM | 5.54 | –
2 | COC(=O)c1ccc2c(c1)c(CN(CCc1ccc(-c3ccccc3)cc1)Cc1ccccc1)cn2CC(C)C | 5.22 | 100 µM | < 4.60 | 6.36 | 31.5 µM | < 4.60 | 5.49
3 | C#CC[C@H](NC(=O)OC(C)(C)C)C(=O)N(Cc1ccccc1)Cc1cn(C)c2ccc(C(=O)OC)cc12 | 5.40 | 100 µM | < 4.60 | 4.70 | 8.09 µM | < 4.60 | 4.94
4 | C#CC[C@H](NCc1ccc(-c2ccccc2)cc1)C(=O)N[C@@H](Cc1c[nH]c2ccccc12)C(=O)NC(C)(C)C | < 5.40 | 20 µM | < 4.60 | < 5.40 | 4.67 µM | < 4.60 | < 4.60
5 | CC(C)(C)NC(=O)[C@H](Cc1c[nH]c2ccccc12)NC(=O)[C@H](Cc1ccccc1)NCc1ccc(-c2ccccc2)cc1 | 5.66 | > 100 µM | < 4.60 | 5.70 | 1.49 µM | < 4.60 | 4.72
6 | CC(C)C[C@H](NCc1ccc(-c2ccccc2)cc1)C(=O)N[C@@H](Cc1c[nH]c2ccccc12)C(=O)NC(C)(C)C | < 5.40 | 20 µM | < 4.60 | < 5.40 | 10.6 µM | 5.76 | < 4.60
7 | CC(C)C[C@H](NCc1ccc(-c2ccccc2)cc1)C(=O)N[C@@H](Cc1c[nH]c2ccccc12)C(=O)NCc1ccccc1 | < 5.40 | > 20 µM | < 4.60 | < 5.40 | 34.7 µM | 4.63 | –
8 | CCC(CC)COC(=O)[C@H](C)N[P@](=O)(OC[C@H]1O[C@@](C#N)(c2ccc3c(N)ncnn23)[C@H](O)[C@@H]1O)Oc1ccccc1 | 6.06 | > 40 µM | – | 6.21 | > 40 µM | – | –
9 | C=CC[C@H](NC(=O)CCl)C(=O)N[C@@H](Cc1c[nH]c2ccccc12)C(=O)NCc1ccccc1 (ClAc-[AllylGly]-Trp-NHBn) | 6.49 | 100 µM | 6.17 | 5.86 | 38.7 µM | 5.76 | < 4.60
10 | CC(C)(C)NC(=O)[C@H](Cc1c[nH]c2ccccc12)NC(=O)[C@@H]1CCCN1C(=O)OC(C)(C)C (Boc-Pro-Trp-NHtBu) | < 4.00 | > 100 µM | < 4.60 | < 4.00 | > 100 µM | 5.30 | < 4.60
11 | C=CC[C@H](NCc1ccccc1)C(=O)N[C@@H](Cc1c[nH]c2ccccc12)C(=O)NCc1ccc(-c2ccccc2)cc1 | 4.20 | > 100 µM | < 4.60 | < 4.70 | 78.4 µM | < 4.60 | < 4.60
12 | C#CC[C@H](NCCC)C(=O)N[C@@H](Cc1c[nH]c2ccccc12)C(=O)NCc1ccc(-c2ccccc2)cc1 | < 4.70 | > 100 µM | < 4.60 | < 4.70 | 42.4 µM | 4.64 | –
